# Results of several laboratories.
# Protocols differ between the studies behind these lines.
# Mode: inhibitor
# CDK2: Cyclin-dependent kinase 2 (CDK2, Homo sapiens, UniProt P24941)
# PARP2: Poly [ADP-ribose] polymerase 2 (PARP2, Homo sapiens, UniProt Q9UGN5)
Compound,target,assay,setting,IC50
NC/C(=C\F)COc1cccc(Cn2c(=S)[nH]c(=O)c3[nH]cnc32)c1,"Sodium channel protein type 5 subunit alpha (SCN5A, Homo sapiens, UniProt Q14524)",ion current,,> 100 µM
Cc1n[nH]c2ccc3nc(-c4ccc(C(=O)NCCN(C)C)cc4)c4c(c3c12)CCC(F)(F)C4,CDK2,enzyme activity,,0.594 µM
CC(=O)N1C(=O)NC(C)=C(C(=O)OCc2ccccc2)C1c1cccc([N+](=O)[O-])c1 (racemic),"Voltage-dependent L-type calcium channel subunit alpha-1C (Cacna1c, Rattus norvegicus, UniProt P22002)","ion current, patch clamp",,2.6 µM
CN(C)CCNC(=O)c1ccc(-c2nc3ccc4[nH]ncc4c3c3c2CC(C)(C)CC3)cc1,CDK2,enzyme activity,,0.145 µM
NC(=O)c1cccnc1,"Nicotinamide N-methyltransferase (NNMT, Homo sapiens, UniProt P40261)",enzyme activity in cells,,> 31.6 µM
Cc1n[nH]c2ccc3nc(-c4ccc(C(=O)NCCN5CCCC5)cc4)c4c(c3c12)CCCC4,CDK2,enzyme activity,,0.31 µM
CCc1ccc(Cn2nnc3c4ccc(F)cc4c(=O)[nH]c32)cc1,PARP2,"enzyme activity, fluorescence",,> 10 µM
Cn1cc(C2=C(c3cn(CCCSC(=N)N)c4ccccc34)C(=O)NC2=O)c2ccccc21,"Serine/threonine-protein kinase VRK1 (VRK1, Homo sapiens, UniProt Q99986)",enzyme activity,,0.644 µM
Cc1cccc(Cn2nnc3c4ccc(F)cc4c(=O)[nH]c32)c1,PARP2,enzyme activity,,> 10 µM
O=c1[nH]c(=O)c(Cc2cccc(C(F)(F)F)c2)c([C@H]2CC[C@H](c3ccccc3)CC2)[nH]1,"Multidrug and toxin extrusion protein 1 (SLC47A1, Homo sapiens, UniProt Q96FL8)",transporter uptake,,> 8 µM
COc1ccc2c(=O)[nH]c3c(nnn3Cc3ccc(C)cc3)c2c1,PARP2,"enzyme activity, fluorescence",,> 10 µM
CC(=O)C(=O)N(CC(C)C)NC(=O)[C@H](Cc1ccccc1)NC(=O)[C@H](CC(C)C)NC(=O)[C@H](CCc1ccccc1)NC(=O)OCc1ccccc1,"Cathepsin B (CTSB, Homo sapiens, UniProt P07858)","enzyme activity, fluorescence",pH 6,31.5 µM
